From ChEMBL document CHEMBL4813996, “Design and development of 1,3,5-triazine derivatives as protective agent against spinal cord injury in rat via inhibition of NF-ĸB” (Bioorg Med Chem Lett, 2021)
The source made the active and inactive calls. The calls are words filed in the database; no cut-off is given here.

Assays:
[1] = Inhibition of NFkappaB transcriptional activity in LPS-stimulated mouse RAW264.7 cells
Method in brief: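 IC50 for inhibition of NF-κB transcription, reported as mean ± SD from at least three independent assays.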

Rattus norvegicus [2] = assay: Neuroprotective activity in Sprague-Dawley rat SCI model assessed as reduction in IL-1beta level at 10 to 30 mg/kg, ip administered once daily for 14 days by ELISA; assay type: functional, organism-based; conditions: dose 10-30 mg/kg, time 14.0 day
Method in brief: (§1)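 After weight-drop contusion SCI, rats received 10, 20 or 30 mg/kg i.p. as a 2% CMC suspension once daily for 14 days. TNF-α, IL-1β and IL-6 levels determined by ELISA. Mean ± SEM from three independent experiments, one-way ANOVA followed by Tukey post hoc test.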

Rattus norvegicus [3] = assay: Neuroprotective activity in contusion injury induced Sprague-Dawley rat SCI model assessed as inhibition of morphological changes in spinal cord at 10 to 30 mg/kg, ip administered once daily for 14 days by H and E staining based assay; assay type: functional, organism-based; conditions: dose 10-30 mg/kg, time 14.0 day
Method in brief: (§2)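 Rats with SCI from weight-drop contusion received 10, 20 or 30 mg/kg i.p., suspended in 2% CMC, daily for 14 days. Spinal cord tissue sections stained with H&E for histopathology and edema. Three independent experiments, mean ± SEM, one-way ANOVA with Tukey post hoc test.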

Rattus norvegicus [4] = assay: Neuroprotective activity in contusion injury induced Sprague-Dawley rat SCI model assessed as improvement in ratio of wet to dry spinal cord weight at 10 to 30 mg/kg, ip administered once daily for 14 days; assay type: functional, organism-based; conditions: dose 10-30 mg/kg, time 14.0 day
Method in brief: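 Weight-drop contusion SCI, with a rod dropped on the cord. Rats given 10, 20 or 30 mg/kg i.p. in 2% CMC once a day for 14 days. Ratio of wet to dry spinal cord weight measured 24 h post-SCI. Mean ± SEM of three independent experiments, one-way ANOVA with Tukey test.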

Rattus norvegicus [5] = assay: Neuroprotective activity in Sprague-Dawley rat SCI model assessed as reduction in MDA level at 10 to 30 mg/kg, ip administered once daily for 14 days; assay type: functional, organism-based; conditions: dose 10-30 mg/kg, time 14.0 day
Method in brief: (§3)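 Spinal cord of weight-drop contusion SCI rats dosed at 10, 20 or 30 mg/kg i.p. in 2% CMC daily for 14 days. Oxidative stress indices MDA, GSH and SOD measured in spinal cord. Mean ± SEM, three independent experiments, one-way ANOVA with Tukey test against sham and SCI groups.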

Rattus norvegicus [6] = assay: Neuroprotective activity in Sprague-Dawley rat SCI model assessed as increase in GSH level at 10 to 30 mg/kg, ip administered once daily for 14 days; assay type: functional, organism-based; conditions: dose 10-30 mg/kg, time 14.0 day; method in brief: as §3
Rattus norvegicus [7] = assay: Neuroprotective activity in Sprague-Dawley rat SCI model assessed as reduction in IkappaBalpha expression in spinal cord at 10 to 30 mg/kg, ip administered once daily for 14 days by Western blot analysis; assay type: functional, organism-based; conditions: dose 10-30 mg/kg, time 14.0 day
Method in brief: (§4)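 Weight-drop contusion SCI rats treated with 10, 20 or 30 mg/kg i.p. in 2% CMC daily for 14 days. Spinal cord tissue analysed by western blot for NF-κB, p-IκBα and TLR4, with band quantification. Mean ± SEM of three independent experiments.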

Rattus norvegicus [8] = assay: Neuroprotective activity in Sprague-Dawley rat SCI model assessed as reduction in IL-6 level at 10 to 30 mg/kg, ip administered once daily for 14 days by ELISA; assay type: functional, organism-based; conditions: dose 10-30 mg/kg, time 14.0 day; method in brief: as §1
Rattus norvegicus [9] = assay: Neuroprotective activity in Sprague-Dawley rat SCI model assessed as reduction in TNFalpha level at 10 to 30 mg/kg, ip administered once daily for 14 days by ELISA; assay type: functional, organism-based; conditions: dose 10-30 mg/kg, time 14.0 day; method in brief: as §1
Rattus norvegicus [10] = assay: Neuroprotective activity in Sprague-Dawley rat SCI model assessed as reduction in TLR4 expression in spinal cord at 10 to 30 mg/kg, ip administered once daily for 14 days by Western blot analysis; assay type: functional, organism-based; conditions: dose 10-30 mg/kg, time 14.0 day; method in brief: as §4
Rattus norvegicus [11] = assay: Neuroprotective activity in contusion injury induced Sprague-Dawley rat SCI model assessed as restoration of tissue histopathology in spinal cord at 10 to 30 mg/kg, ip administered once daily for 14 days by H and E staining based assay; assay type: functional, organism-based; conditions: dose 10-30 mg/kg, time 14.0 day; method in brief: as §2
Rattus norvegicus [12] = assay: Neuroprotective activity in Sprague-Dawley rat SCI model assessed as reduction in NFkappaB expression in spinal cord at 10 to 30 mg/kg, ip administered once daily for 14 days by Western blot analysis; assay type: functional, organism-based; conditions: dose 10-30 mg/kg, time 14.0 day; method in brief: as §4
Rattus norvegicus [13] = assay: Neuroprotective activity in ip dosed contusion injury induced Sprague-Dawley rat SCI model assessed as restoration of motor functions administered once daily for 14 days; assay type: functional, organism-based; conditions: dose 10-30 mg/kg, time 14.0 day
Method in brief: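 Spinal cord contusion made by weight drop, a rod dropped onto the cord. Dosing at 10, 20 and 30 mg/kg i.p., suspended in 2% CMC, once daily for 14 days. Motor function scored on the BBB scale on days 1, 4, 7, 10 and 14. Mean ± SEM from three independent experiments, one-way ANOVA with Tukey post hoc test, compared with sham and SCI groups.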

Rattus norvegicus [14] = assay: Neuroprotective activity in contusion injury induced Sprague-Dawley rat SCI model assessed as reduction in edema in spinal cord at 10 to 30 mg/kg, ip administered once daily for 14 days by H and E staining based assay; assay type: functional, organism-based; conditions: dose 10-30 mg/kg, time 14.0 day; method in brief: as §2
Rattus norvegicus [15] = assay: Neuroprotective activity in Sprague-Dawley rat SCI model assessed as increase in SOD level at 10 to 30 mg/kg, ip administered once daily for 14 days; assay type: functional, organism-based; conditions: dose 10-30 mg/kg, time 14.0 day; method in brief: as §3
Rattus norvegicus [16] = assay: Neuroprotective activity in ip dosed Sprague-Dawley rat SCI model assessed as increase in nissl bodies administered once daily for 14 days by Nissl staining based assay; assay type: functional, organism-based; conditions: dose 10-30 mg/kg, time 14.0 day
Method in brief: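 Contusion SCI by weight drop. Treatment at 10, 20 or 30 mg/kg i.p. in 2% CMC once daily for 14 days. Neuronal damage assessed by Nissl staining of the spinal cord, with Nissl bodies quantified. Mean ± SEM from three independent experiments.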

`Cc1nc(NC(=O)c2ccc(CN3CCN(c4ccc(Br)cc4)CC3)cc2)nc(Nc2nccc(-c3nccs3)n2)n1` gave an IC50 [1] of 3.21 µM.
`Cc1nc(NC(=O)c2ccc(CN3CCN(c4ccc([N+](=O)[O-])cc4)CC3)cc2)nc(Nc2nccc(-c3nccs3)n2)n1` showed an IC50 [1] of 6.12 µM.
With `C[C@@H]1C[C@H]2[C@@H]3CCC4=CC(=O)C=C[C@]4(C)[C@@]3(F)[C@@H](O)C[C@]2(C)[C@@]1(O)C(=O)CO` [DEXAMETHASONE] the IC50 [1] was 0.92 µM.
Work on `Cc1nc(NC(=O)c2ccc(CN3CCN(c4ccc(O)cc4)CC3)cc2)nc(Nc2nccc(-c3nccs3)n2)n1` yielded an IC50 [1] of 54.2 µM.
With `Cc1nc(NC(=O)c2ccc(CN3CCN(c4ccc(Cl)cc4)CC3)cc2)nc(Nc2nccc(-c3nccs3)n2)n1` the Activity (Rattus norvegicus [2]) was “Active”, the Activity (Rattus norvegicus [3]) was “Active” and the Activity (Rattus norvegicus [4]) was “Active”. The Activity (Rattus norvegicus [5]) was “Active”, the IC50 [1] was 1.04 µM and the Activity (Rattus norvegicus [6]) was “Active”. The Activity (Rattus norvegicus [7]) was “Active”, the Activity (Rattus norvegicus [8]) was “Active” and the Activity (Rattus norvegicus [9]) was “Active”. For the same molecule, the Activity (Rattus norvegicus [10]) was “Active”, the Activity (Rattus norvegicus [11]) was “Active” and the Activity (Rattus norvegicus [12]) was “Active”. For the same molecule, the Activity (Rattus norvegicus [13]) was “Dose-Dependent Effect”, the Activity (Rattus norvegicus [14]) was “Active” and the Activity (Rattus norvegicus [15]) was “Active”. For the same molecule, the Activity (Rattus norvegicus [16]) was “Dose-Dependent Effect”.
For `COc1ccc(N2CCN(Cc3ccc(C(=O)Nc4nc(C)nc(Nc5nccc(-c6nccs6)n5)n4)cc3)CC2)cc1`, the IC50 [1] was 87.3 µM.
Work on `Cc1nc(NC(=O)c2ccc(CN3CCN(c4ccccc4)CC3)cc2)nc(Nc2nccc(-c3nccs3)n2)n1` yielded an IC50 [1] of 136 µM.
Molecule `Cc1ccc(N2CCN(Cc3ccc(C(=O)Nc4nc(C)nc(Nc5nccc(-c6nccs6)n5)n4)cc3)CC2)cc1` has an IC50 [1] of 9.9 µM.
Molecule `Cc1ccc(NC(=O)c2ccc(CN3CCN(C)CC3)cc2)cc1Nc1nccc(-c2cccnc2)n1` [IMATINIB] has an IC50 [1] of 1.34 µM.
